pIC50: −log10 of the molar value. Converted amounts (≈) assume the structure as drawn.
Tests used:
[1] = Cytotoxicity against human LXFA 526L cells; assay type: functional, cell-based
How it was run: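 Monolayer cell survival and proliferation assay run across a panel of 36 human tumour cell lines; IC50 values determined.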

NCI-H460 [2] = assay: Cytotoxicity against human H460 cells at 1 ug/ml relative to control; assay type: functional
T-24 [3] = assay: Cytotoxicity against human T24 cells at 0.01 ug/ml relative to control; assay type: functional
[4] = Cytotoxicity against human HNXF 536L cells at 0.01 ug/ml relative to control; assay type: functional
[5] = Cytotoxicity against human HNXF 536L cells at 1 ug/ml relative to control; assay type: functional
HT-29 = assay: Cytotoxicity against human HT-29 cells at 0.001 ug/ml relative to control; assay type: functional
[6] = Cytotoxicity against human LXFA 289L cells at 0.1 ug/ml relative to control; assay type: functional
[7] = Cytotoxicity against human BXF 1218L cells at 10 ug/ml relative to control; assay type: functional
[8] = Cytotoxicity against human GXF251L cells at 0.01 ug/ml relative to control; assay type: functional
[9] = Cytotoxicity against human PXF 1752L cells at 10 ug/ml relative to control; assay type: functional
[10] = Cytotoxicity against human OVXF 1619L cells at 0.001 ug/ml relative to control; assay type: functional
[11] = Cytotoxicity against human OVXF 1619L cells at 1 ug/ml relative to control; assay type: functional
HCT-116 = assay: Cytotoxicity against human HCT116 cells at 0.1 ug/ml relative to control; assay type: functional
T-24 [12] = assay: Cytotoxicity against human T24 cells; assay type: functional, cell-based
How it was run: (§1)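 Monolayer cell survival and proliferation assay run across a panel of 36 human tumor cell lines, with IC50 determined from the resulting growth data.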

[13] = Cytotoxicity against human HNXF 536L cells at 0.1 ug/ml relative to control; assay type: functional
[14] = Cytotoxicity against human MAXF 401NL cells at 0.1 ug/ml relative to control; assay type: functional
[15] = Cytotoxicity against human RXF 393NL cells; assay type: functional, cell-based; how it was run: as §1
NCI-H460 [16] = assay: Cytotoxicity against human H460 cells at 0.01 ug/ml relative to control; assay type: functional
[17] = Cytotoxicity against human LXFA 526L cells at 0.1 ug/ml relative to control; assay type: functional
[18] = Cytotoxicity against human RXF 393NL cells at 10 ug/ml relative to control; assay type: functional
[19] = Cytotoxicity against human MEXF 394NL cells at 10 ug/ml relative to control; assay type: functional
[20] = Cytotoxicity against human RXF 944L cells at 0.001 ug/ml relative to control; assay type: functional
OVCAR-3 [21] = assay: Cytotoxicity against human OVCAR3 cells at 1 ug/ml relative to control; assay type: functional
[22] = Cytotoxicity against human MEXF 520L cells; assay type: functional, cell-based; how it was run: as §1
[23] = Cytotoxicity against human RXF 1781L cells at 0.1 ug/ml relative to control; assay type: functional
[24] = Cytotoxicity against human PXF 1752L cells at 0.001 ug/ml relative to control; assay type: functional
[25] = Cytotoxicity against human RXF 1781L cells at 0.001 ug/ml relative to control; assay type: functional
[26] = Cytotoxicity against human BXF 1218L cells at 0.1 ug/ml relative to control; assay type: functional
NCI-H460 [27] = assay: Cytotoxicity against human H460 cells at 0.1 ug/ml relative to control; assay type: functional
[28] = Cytotoxicity against human GXF251L cells at 0.1 ug/ml relative to control; assay type: functional
[29] = Cytotoxicity against human CNXF 498NL cells at 10 ug/ml relative to control; assay type: functional
CWR22R = assay: Cytotoxicity against human 22Rv1 cells at 0.1 ug/ml relative to control; assay type: functional
[30] = Cytotoxicity against human RXF 944L cells at 0.01 ug/ml relative to control; assay type: functional
[31] = Cytotoxicity against human PXF 1752L cells at 0.01 ug/ml relative to control; assay type: functional
[32] = Cytotoxicity against human GXF251L cells at 0.001 ug/ml relative to control; assay type: functional
OVCAR-3 [33] = assay: Cytotoxicity against human OVCAR3 cells at 0.001 ug/ml relative to control; assay type: functional
DU-145 [34] = assay: Cytotoxicity against human DU145 cells at 1 ug/ml relative to control; assay type: functional
[35] = Cytotoxicity against human PAXF 1657L cells at 0.001 ug/ml relative to control; assay type: functional
[36] = Cytotoxicity against human LXFA 526L cells at 10 ug/ml relative to control; assay type: functional
DU-145 [37] = assay: Cytotoxicity against human DU145 cells at 0.1 ug/ml relative to control; assay type: functional
NCI-H460 [38] = assay: Cytotoxicity against human H460 cells at 0.001 ug/ml relative to control; assay type: functional
[39] = Cytotoxicity against human CNXF 498NL cells at 0.1 ug/ml relative to control; assay type: functional
[40] = Cytotoxicity against human LXFL 1121L cells at 0.1 ug/ml relative to control; assay type: functional
[41] = Cytotoxicity against human MEXF 394NL cells at 0.001 ug/ml relative to control; assay type: functional
[42] = Cytotoxicity against human UXF 1138L cells at 0.001 ug/ml relative to control; assay type: functional
[43] = Cytotoxicity against human RXF 944L cells; assay type: functional, cell-based; how it was run: as §1
[44] = Cytotoxicity against human HNXF 536L cells; assay type: functional, cell-based
How it was run: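 Monolayer cell survival and proliferation assay, run within a panel of 36 human tumor cell lines; IC50 determined per cell line.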

[45] = Cytotoxicity against human HNXF 536L cells at 0.001 ug/ml relative to control; assay type: functional
[46] = Cytotoxicity against human PC3M cells; assay type: functional, cell-based; details: PC-3M; how it was run: as §1
[47] = Cytotoxicity against human MAXF 401NL cells at 0.01 ug/ml relative to control; assay type: functional

With `C=C1[C@@H](O)[C@H]2O[C@@]2(C[C@H]2C(C)=CC[C@H]3C(C)(C)CCC[C@]23C)[C@@H](O)[C@H]1O` [EPOXYPHOLAMIN D] the pIC50 [1] was 4.87, the IC70 [1] was 7.76 µg/mL (≈ 21.4 µM) and the IC90 [1] was 12.3 µg/mL (≈ 33.9 µM). The Activity (NCI-H460 [2]) was 86%, the Activity (T-24 [3]) was 97% and the Activity [4] was 76%. It also gave an Activity [5] of 88%, an Activity (HT-29) of 97% and an Activity [6] of 106%. The Activity [7] was 17%, the Activity [8] was 100% and the Activity [9] was 13%. The Activity [10] was 122%, the Activity [11] was 103% and the Activity (HCT-116) was 108%. The pIC50 (T-24 [12]) was 4.92, the IC70 (T-24 [12]) was 6.41 µg/mL (≈ 17.7 µM) and the IC90 (T-24 [12]) was 9.44 µg/mL (≈ 26 µM). For the same molecule, the Activity [13] was 98%, the Activity [14] was 110% and the pIC50 [15] was 4.93. The IC70 [15] was 6.53 µg/mL (≈ 18 µM), the IC90 [15] was 10 µg/mL (≈ 27.6 µM) and the Activity (NCI-H460 [16]) was 98%. It also gave an Activity [17] of 115%, an Activity [18] of 10% and an Activity [19] of 6%. The Activity [20] was 150%, the Activity (OVCAR-3 [21]) was 43% and the pIC50 [22] was 5.12. The IC70 [22] was 4.91 µg/mL (≈ 13.6 µM), the IC90 [22] was 8.68 µg/mL (≈ 23.9 µM) and the Activity [23] was 98%. For the same molecule, the Activity [24] was 95%, the Activity [25] was 98% and the Activity [26] was 104%. For the same molecule, the Activity (NCI-H460 [27]) was 91%, the Activity [28] was 112% and the Activity [29] was 4%. The Activity (CWR22R) was 90%, the Activity [30] was 138% and the Activity [31] was 101%. For the same molecule, the Activity [32] was 105%, the Activity (OVCAR-3 [33]) was 100% and the Activity (DU-145 [34]) was 90%. It also gave an Activity [35] of 100%, an Activity [36] of 19% and an Activity (DU-145 [37]) of 88%. For the same molecule, the Activity (NCI-H460 [38]) was 107%, the Activity [39] was 71% and the Activity [40] was 146%. For the same molecule, the Activity [41] was 97%, the Activity [42] was 96% and the pIC50 [43] was 4.97. It also gave an IC70 [43] of 6.58 µg/mL (≈ 18.1 µM), an IC90 [43] of 11.1 µg/mL (≈ 30.6 µM) and a pIC50 [44] of 5.10. The IC70 [44] was 5 µg/mL (≈ 13.8 µM), the IC90 [44] was 8.7 µg/mL (≈ 24 µM) and the Activity [45] was 79%. For the same molecule, the pIC50 [46] was 6.14, the IC70 [46] was 0.605 µg/mL (≈ 1.67 µM) and the IC90 [46] was 4.12 µg/mL (≈ 11.4 µM). The Activity [47] was 110%.

From ChEMBL document CHEMBL1649383, “Mode of action of epoxyphomalins A and B and characterization of related metabolites from the marine-derived fungus Paraconiothyrium sp” (J Nat Prod, 2010)
